“And” between values parts separate entries of the source, which are not always exact repeats. Identical values can stand only once.
Assays:
Assay type in all cases: toxicity, cell-based
[1] = system: HEK-293T; test: Multiplex assay against HEK293T; settings: human
Summary of the method: (§1)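 Values for tubulin, mitochondrial-mass and membrane-permeability phenotypes are per cents of cells with healthy nuclei. These cells were identified by CellPathfinder machine-learning gating of live cells that had been stained at seeding with Hoechst33342, BioTracker Green Microtubule Cytoskeleton Dye, MitoTracker Red and Annexin V Alexa Fluor 680 and imaged on a CQ1 microscope at 37°C and 5% CO2 after compound addition. The gating first set Hoechst high-intensity objects apart from normal cells, then split normal cells into healthy, pyknosed or fragmented nuclei, and pyknosed cells into mitotic or apoptotic.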

[2] = system: U2OS; test: Multiplex assay against U2OS; settings: human; summary of the method: as §1
[3] = system: Fibroblast; test: Multiplex assay against human fibroblast; summary of the method: as §1
[4] = 12 h, 1 µM, compound concentration 1 uM
[5] = 12 h, 10 µM, compound concentration 10 uM
[6] = 24 h, 1 µM, compound concentration 1 uM
[7] = 24 h, 10 µM, compound concentration 10 uM
[8] = 48 h, 1 µM, compound concentration 1 uM
[9] = 48 h, 10 µM, compound concentration 10 uM

COc1cc(NC(=O)CCN2CCC(OC(=O)Nc3ccccc3-c3ccccc3)CC2)c(Cl)cc1CNC[C@H](O)c1ccc(O)c2[nH]c(=O)ccc12 [BATEFENTEROL]
Population Apoptotic (%) [1, 4]: 42% and 47%
Population Fragmented Nuclei (%) [1, 4]: 4% and 3%
Population Healthy Nuclei (%) [1, 4]: 81% and 78%
Population Hoechst High Intensity Objects (%) [1, 4]: 7% and 8%
Population Membrane Permeable-Phenotype (%) [1, 4]: 0%
Population Mitochondria Different-Phenotype (%) [1, 4]: 65% and 84%
Population Mitotic Cells (%) [1, 4]: 57% and 52%
Population Normal (%) [1, 4]: 92% and 91%
Population Pyknosed Nuclei (%) [1, 4]: 14% and 17%
Population Tubulin-Different-Phenotype (%) [1, 4]: 44% and 41%
Total Cell Count [1, 4]: 420 and 285
Population Apoptotic (%) [1, 5]: 100% and 52%
Population Hoechst High Intensity Objects (%) [1, 5]: 31% and 11%
Population Membrane Permeable-Phenotype (%) [1, 5]: 0% and 1%
Population Normal (%) [1, 5]: 68% and 88%
Population Pyknosed Nuclei (%) [1, 5]: 9% and 22%
Population Apoptotic (%) [1, 6]: 44% and 41%
Population Fragmented Nuclei (%) [1, 6]: 9% and 7%
Population Healthy Nuclei (%) [1, 6]: 77% and 82%
Population Hoechst High Intensity Objects (%) [1, 6]: 5% and 8%
Population Membrane Permeable-Phenotype (%) [1, 6]: 0%
Population Mitochondria Different-Phenotype (%) [1, 6]: 59% and 65%
Population Mitotic Cells (%) [1, 6]: 55% and 58%
Population Normal (%) [1, 6]: 94% and 91%
Population Pyknosed Nuclei (%) [1, 6]: 12% and 9%
Population Tubulin-Different-Phenotype (%) [1, 6]: 35% and 27%
Total Cell Count [1, 6]: 527 and 403
Population Membrane Permeable-Phenotype (%) [1, 7]: 0%
Population Mitochondria Different-Phenotype (%) [1, 7]: 100% and 89%
Population Normal (%) [1, 7]: 66% and 93%
Population Pyknosed Nuclei (%) [1, 7]: 0% and 19%
Population Tubulin-Different-Phenotype (%) [1, 7]: 100% and 78%
Population Apoptotic (%) [1, 8]: 35% and 51%
Population Fragmented Nuclei (%) [1, 8]: 15% and 13%
Population Healthy Nuclei (%) [1, 8]: 75% and 79%
Population Hoechst High Intensity Objects (%) [1, 8]: 3%
Population Membrane Permeable-Phenotype (%) [1, 8]: 0%
Population Mitochondria Different-Phenotype (%) [1, 8]: 36% and 42%
Population Mitotic Cells (%) [1, 8]: 65% and 48%
Population Normal (%) [1, 8]: 96%
Population Pyknosed Nuclei (%) [1, 8]: 8% and 6%
Population Tubulin-Different-Phenotype (%) [1, 8]: 17%
Total Cell Count [1, 8]: 744 and 547
Population Apoptotic (%) [1, 9]: 100% and 57%
Population Hoechst High Intensity Objects (%) [1, 9]: 7%
Population Membrane Permeable-Phenotype (%) [1, 9]: 0%
Population Mitochondria Different-Phenotype (%) [1, 9]: 66% and 76%
Population Normal (%) [1, 9]: 92%
Population Pyknosed Nuclei (%) [1, 9]: 16% and 11%
Population Tubulin-Different-Phenotype (%) [1, 9]: 66% and 74%
Population Apoptotic (%) [2, 4]: 68% and 85%
Population Fragmented Nuclei (%) [2, 4]: 29% and 14%
Population Healthy Nuclei (%) [2, 4]: 49% and 78%
Population Hoechst High Intensity Objects (%) [2, 4]: 4% and 1%
Population Membrane Permeable-Phenotype (%) [2, 4]: 5% and 9%
Population Mitochondria Different-Phenotype (%) [2, 4]: 5% and 6%
Population Mitotic Cells (%) [2, 4]: 31% and 14%
Population Normal (%) [2, 4]: 95% and 98%
Population Pyknosed Nuclei (%) [2, 4]: 21% and 7%
Population Tubulin-Different-Phenotype (%) [2, 4]: 4% and 7%
Total Cell Count [2, 4]: 159 and 98
Population Apoptotic (%) [2, 5]: 72% and 88%
Population Fragmented Nuclei (%) [2, 5]: 37% and 18%
Population Healthy Nuclei (%) [2, 5]: 44% and 59%
Population Hoechst High Intensity Objects (%) [2, 5]: 6% and 7%
Population Membrane Permeable-Phenotype (%) [2, 5]: 60% and 57%
Population Mitochondria Different-Phenotype (%) [2, 5]: 67% and 95%
Population Mitotic Cells (%) [2, 5]: 27% and 11%
Population Normal (%) [2, 5]: 93% and 92%
Population Pyknosed Nuclei (%) [2, 5]: 18% and 22%
Population Tubulin-Different-Phenotype (%) [2, 5]: 75% and 97%
Total Cell Count [2, 5]: 196 and 82
Population Apoptotic (%) [2, 6]: 74% and 100%
Population Fragmented Nuclei (%) [2, 6]: 27% and 12%
Population Healthy Nuclei (%) [2, 6]: 55% and 75%
Population Hoechst High Intensity Objects (%) [2, 6]: 2% and 1%
Population Membrane Permeable-Phenotype (%) [2, 6]: 9% and 5%
Population Mitochondria Different-Phenotype (%) [2, 6]: 9% and 6%
Population Mitotic Cells (%) [2, 6]: 25% and 0%
Population Normal (%) [2, 6]: 97% and 98%
Population Pyknosed Nuclei (%) [2, 6]: 17% and 11%
Population Tubulin-Different-Phenotype (%) [2, 6]: 5% and 2%
Total Cell Count [2, 6]: 182 and 103
Population Apoptotic (%) [2, 7]: 79% and 73%
Population Fragmented Nuclei (%) [2, 7]: 38% and 29%
Population Healthy Nuclei (%) [2, 7]: 38% and 42%
Population Hoechst High Intensity Objects (%) [2, 7]: 4% and 9%
Population Membrane Permeable-Phenotype (%) [2, 7]: 32% and 52%
Population Mitochondria Different-Phenotype (%) [2, 7]: 59% and 91%
Population Mitotic Cells (%) [2, 7]: 20% and 26%
Population Normal (%) [2, 7]: 95% and 90%
Population Pyknosed Nuclei (%) [2, 7]: 22% and 27%
Population Tubulin-Different-Phenotype (%) [2, 7]: 44% and 91%
Total Cell Count [2, 7]: 199 and 93
Population Apoptotic (%) [2, 8]: 82% and 85%
Population Fragmented Nuclei (%) [2, 8]: 26% and 17%
Population Healthy Nuclei (%) [2, 8]: 54% and 64%
Population Hoechst High Intensity Objects (%) [2, 8]: 3% and 4%
Population Membrane Permeable-Phenotype (%) [2, 8]: 3%
Population Mitochondria Different-Phenotype (%) [2, 8]: 5% and 1%
Population Mitotic Cells (%) [2, 8]: 17% and 14%
Population Normal (%) [2, 8]: 96% and 95%
Population Pyknosed Nuclei (%) [2, 8]: 19% and 17%
Population Tubulin-Different-Phenotype (%) [2, 8]: 3% and 1%
Total Cell Count [2, 8]: 242 and 123
Population Apoptotic (%) [2, 9]: 92% and 94%
Population Fragmented Nuclei (%) [2, 9]: 41% and 29%
Population Healthy Nuclei (%) [2, 9]: 39% and 32%
Population Hoechst High Intensity Objects (%) [2, 9]: 6% and 10%
Population Membrane Permeable-Phenotype (%) [2, 9]: 31% and 38%
Population Mitochondria Different-Phenotype (%) [2, 9]: 43% and 70%
Population Mitotic Cells (%) [2, 9]: 7% and 5%
Population Normal (%) [2, 9]: 93% and 89%
Population Pyknosed Nuclei (%) [2, 9]: 18% and 37%
Population Tubulin-Different-Phenotype (%) [2, 9]: 23% and 48%
Total Cell Count [2, 9]: 221 and 105
Population Apoptotic (%) [3, 4]: 53% and 37%
Population Fragmented Nuclei (%) [3, 4]: 25%
Population Healthy Nuclei (%) [3, 4]: 58% and 54%
Population Hoechst High Intensity Objects (%) [3, 4]: 2% and 3%
Population Membrane Permeable-Phenotype (%) [3, 4]: 0% and 3%
Population Mitochondria Different-Phenotype (%) [3, 4]: 13% and 7%
Population Mitotic Cells (%) [3, 4]: 46% and 62%
Population Normal (%) [3, 4]: 97% and 96%
Population Pyknosed Nuclei (%) [3, 4]: 15% and 20%
Population Tubulin-Different-Phenotype (%) [3, 4]: 42% and 50%
Total Cell Count [3, 4]: 181 and 124
Population Apoptotic (%) [3, 5]: 46% and 41%
Population Fragmented Nuclei (%) [3, 5]: 24% and 44%
Population Healthy Nuclei (%) [3, 5]: 59% and 41%
Population Hoechst High Intensity Objects (%) [3, 5]: 2%
Population Membrane Permeable-Phenotype (%) [3, 5]: 0% and 1%
Population Mitochondria Different-Phenotype (%) [3, 5]: 22% and 23%
Population Mitotic Cells (%) [3, 5]: 53% and 58%
Population Normal (%) [3, 5]: 97%
Population Pyknosed Nuclei (%) [3, 5]: 16% and 13%
Population Tubulin-Different-Phenotype (%) [3, 5]: 63% and 84%
Total Cell Count [3, 5]: 199 and 128
Population Apoptotic (%) [3, 6]: 55% and 50%
Population Fragmented Nuclei (%) [3, 6]: 21% and 26%
Population Healthy Nuclei (%) [3, 6]: 62% and 59%
Population Hoechst High Intensity Objects (%) [3, 6]: 1% and 2%
Population Membrane Permeable-Phenotype (%) [3, 6]: 0% and 3%
Population Mitochondria Different-Phenotype (%) [3, 6]: 7% and 10%
Population Mitotic Cells (%) [3, 6]: 44% and 50%
Population Normal (%) [3, 6]: 98% and 97%
Population Pyknosed Nuclei (%) [3, 6]: 15% and 14%
Population Tubulin-Different-Phenotype (%) [3, 6]: 39% and 57%
Total Cell Count [3, 6]: 174 and 131
Population Apoptotic (%) [3, 7]: 51% and 81%
Population Fragmented Nuclei (%) [3, 7]: 35% and 46%
Population Healthy Nuclei (%) [3, 7]: 53% and 45%
Population Hoechst High Intensity Objects (%) [3, 7]: 0% and 1%
Population Membrane Permeable-Phenotype (%) [3, 7]: 0% and 1%
Population Mitochondria Different-Phenotype (%) [3, 7]: 34% and 14%
Population Mitotic Cells (%) [3, 7]: 48% and 18%
Population Normal (%) [3, 7]: 99% and 98%
Population Pyknosed Nuclei (%) [3, 7]: 11% and 8%
Population Tubulin-Different-Phenotype (%) [3, 7]: 63% and 80%
Total Cell Count [3, 7]: 247 and 136
Population Apoptotic (%) [3, 8]: 62% and 66%
Population Fragmented Nuclei (%) [3, 8]: 23% and 29%
Population Healthy Nuclei (%) [3, 8]: 54% and 56%
Population Hoechst High Intensity Objects (%) [3, 8]: 3%
Population Membrane Permeable-Phenotype (%) [3, 8]: 0% and 4%
Population Mitochondria Different-Phenotype (%) [3, 8]: 18% and 14%
Population Mitotic Cells (%) [3, 8]: 37% and 33%
Population Normal (%) [3, 8]: 96%
Population Pyknosed Nuclei (%) [3, 8]: 22% and 14%
Population Tubulin-Different-Phenotype (%) [3, 8]: 53% and 70%
Total Cell Count [3, 8]: 185 and 130
Population Apoptotic (%) [3, 9]: 74% and 88%
Population Fragmented Nuclei (%) [3, 9]: 22% and 45%
Population Healthy Nuclei (%) [3, 9]: 54% and 48%
Population Hoechst High Intensity Objects (%) [3, 9]: 1% and 0%
Population Membrane Permeable-Phenotype (%) [3, 9]: 0% and 1%
Population Mitochondria Different-Phenotype (%) [3, 9]: 45% and 15%
Population Mitotic Cells (%) [3, 9]: 25% and 11%
Population Normal (%) [3, 9]: 98% and 99%
Population Tubulin-Different-Phenotype (%) [3, 9]: 77% and 76%
Total Cell Count [3, 9]: 213 and 144

Reference: ChEMBL document CHEMBL5724801, “EUbOPEN Chemogenomics Library - Multiplex” (2024)
